Here are results for 14 molecules from PubChem BioAssay.

Assay [1] can be described thus: inhibitors of TNFa-induced NFkB p65 translocation, primary screen, imaging, HUVEC, MLSMR starter and 10KST1 sets (AID 438;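 active = inhibition above 20% together with a positive visual image hit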;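 note: compound added about 3h40 before a 20 min TNFalpha stimulation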;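 for inhibition: signal is the nuclear over cytoplasmic p65 intensity ratio per well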). The conditions noted are these: HUVEC TNFa-induced p65 nuclear translocation; cell count: measured here: nuclei count (cytotoxicity indicator), at 2.08 µM; inhibition: at 2 µM, stronger effect = higher value, 0% TNFa-plus-vehicle, 100% no-TNFa wells.
Assay [2] is described as follows: inhibitors of mutant huntingtin aggregation, primary screen, imaging, exon1htt(103Q)mCFP cells, high-content imaging (AID 483;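 active = visual image review flags a hit and inhibition of aggregation exceeds 20%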;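 note: compound exposure lasted 3 days before fixation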;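 for nuclei count: percent of the per-plate median nuclei count of sample wells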). The following applies: exon1htt(103Q)mCFP cell line, aggregate imaging, at 2 µM; inhibition of aggregation: stronger effect = higher value; nuclei count: measured here: cell count, toxicity.
Assay [3] in a line: inhibitors of E-selectin induction by TNFa, primary screen, imaging, HUVEC, immunofluorescence, MLSMR starter and 10KST1 sets (AID 487;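 active = visually confirmed hit in the image check and inhibition above 20%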;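 for inhibition: signal is fraction of cell area covered by stained E-selectin grains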;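 for nuclei count: 100% = median nuclei count of all wells on the same plate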). The following applies: HUVEC TNFalpha-induced E-selectin immunofluorescence imaging, at 2 µM; inhibition: stronger effect = higher value; nuclei count: measured here: cell number, toxicity.
For assay [4], the target named is Voltage-gated potassium channel subunit beta-2 (Rattus norvegicus) (UniProt P62483). In words: KvBeta enzyme negative modulators, primary screen, biochemical, NADPH fluorescence (AID 622;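 active = fluorescence slope higher than the sample average by over 3 SD, cut at about -0.22 in these data, passing the limit was not always enough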;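 note: slope of raw intensity against log time taken from 70 to 1610 s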). The conditions noted are these: recombinant KvBeta, 4-cyanobenzaldehyde reduction, at 10 µM, stronger effect = higher value.
Chain of Voltage-gated potassium channel subunit beta-2 (Rattus norvegicus) (P62483 whole entry, looked up): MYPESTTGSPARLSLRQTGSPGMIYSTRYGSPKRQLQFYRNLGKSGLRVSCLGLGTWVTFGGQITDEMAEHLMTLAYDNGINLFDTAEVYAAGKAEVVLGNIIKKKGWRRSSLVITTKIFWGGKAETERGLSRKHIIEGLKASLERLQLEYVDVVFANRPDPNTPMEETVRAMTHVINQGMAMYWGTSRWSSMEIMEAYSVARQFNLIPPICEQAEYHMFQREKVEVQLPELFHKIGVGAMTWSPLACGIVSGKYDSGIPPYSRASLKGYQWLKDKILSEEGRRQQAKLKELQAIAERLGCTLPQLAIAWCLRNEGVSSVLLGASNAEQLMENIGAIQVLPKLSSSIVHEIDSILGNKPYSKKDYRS
Assay [5] has the same target. As to the kind of experiment: KvBeta positive modulators, primary screen, biochemical, NADPH fluorescence (AID 623;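 active = NADPH fluorescence slope more negative than the mean of all samples by about 3 SD, 99.7% confidence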;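 note: fluorescence intensity change per second fitted from 20 to 320 s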). The following applies: Recombinant KvBeta, NADPH fluorescence decrease slope, 10 min; at 10 µM; stronger effect = lower value.
Assay [6] has as its target Muscarinic acetylcholine receptor M4 (Homo sapiens) (UniProt P08173). In words: compounds altering M4/GIRK thallium flux, either direction, primary screen, M4 allosteric agonist project, cell-based, HEK293 M4/GIRK, BTC-AM (AID 625;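 active = fluorescence slope after compound addition differing from the mean of all tested samples at 99.7% confidence, mostly higher but some lower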;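 note: thallium influx through GIRK channels coupled to M4 in HEK293 cells with BTC-AM dye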). The conditions noted are these: at 10 µM, actives lie on both sides. A digest of the protocol: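 Material – HEK293 cells with M4 receptor and GIRK channels · Buffer or medium – pH 7.3 thallium assay buffer · Doses – one dose, 10 µM final · Timing – cells overnight at 37 °C, BTC-AM loading 1 h, reads 2 min total · Measured by – kinetic fluorescence with BTC-AM dye · Controls – carbachol and DMSO controls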

Assay [7] can be described thus: inhibitors of Sendai virus-induced IRF3 signaling, primary screen, TLR/RLR signaling modifier project, cell-based, Sendai virus stimulus, luciferase, 10K MLSCN set (AID 602276).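 Note: firefly luciferase from ISG56 promoter only with Renilla not read in this screen; 0% = Sendai virus plus DMSO and 100% = medium plus DMSO without virus.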 The conditions noted are these: HEK293 RL24 IRF3 luciferase reporter, at 10 µM, stronger effect = higher value.
The nature of assay [8]: inhibitors of poly I:C-induced TLR3 signaling, primary screen, cell-based, poly I:C stimulus, luciferase, 10K MLSCN set (AID 602277;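 active = inhibition of the reporter signal at or above 50%; inactive = inhibition below 50%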). The following applies: HEK293-TLR3 RL24 IRF3 luciferase reporter, at 10 µM, stronger effect = higher value.

SMILES strings stand for the structures. Activity calls are given as the source filed them.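 Rule for the calls, unless noted: active = inhibition at or above 50% at 10 µM; inactive = inhibition below 50%.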

Chain of Muscarinic acetylcholine receptor M4 (Homo sapiens) (P08173 whole entry, looked up): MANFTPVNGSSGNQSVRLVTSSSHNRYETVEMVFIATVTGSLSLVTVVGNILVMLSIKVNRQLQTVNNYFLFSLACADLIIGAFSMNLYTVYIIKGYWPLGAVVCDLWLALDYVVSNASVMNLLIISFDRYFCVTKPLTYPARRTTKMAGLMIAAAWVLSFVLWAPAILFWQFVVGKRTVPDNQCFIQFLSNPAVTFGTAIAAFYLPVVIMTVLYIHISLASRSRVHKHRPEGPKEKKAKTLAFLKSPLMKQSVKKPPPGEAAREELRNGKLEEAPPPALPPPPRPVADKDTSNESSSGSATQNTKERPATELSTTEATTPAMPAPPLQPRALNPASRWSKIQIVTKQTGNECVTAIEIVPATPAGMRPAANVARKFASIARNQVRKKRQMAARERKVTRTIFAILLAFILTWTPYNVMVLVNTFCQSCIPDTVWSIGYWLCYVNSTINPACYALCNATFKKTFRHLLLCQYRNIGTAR

`COc1ccc(OC)c(N(CC(=O)N2CCN(c3cc(Cl)ccc3C)CC2)S(C)(=O)=O)c1`: the cell count in assay [1] came to 497. The inhibition (commonly the drop in the measured response relative to a control, in per cent) in assay [1] was -7.3% (inactive); in assay [3], -13.6% (inactive); in assay [7], 17% (inactive); in assay [8] it was 24.6% (inactive). The inhibition of aggregation in assay [2] was 23.1% (inactive). Moreover, the nuclei count in assay [2] was 61.4%; in assay [3] it was 105%. In addition, the fluorescence slope was -0.572 (inactive) in assay [4] and 0.00582 (inactive) in assay [6]. The NADPH fluorescence slope in assay [5] was -5.2e-05 (inactive).
As to `CC(C)(C)c1cc(C(=S)N2CCN(CCO)CC2)cc(C(C)(C)C)c1O`, the cell count in assay [1] was determined as 667. Also, the inhibition was -1.4% (inactive) in assay [1], -150% (inactive) in assay [3], 24.4% (inactive) in assay [7] and 29.9% (inactive) in assay [8]. In assay [2], the inhibition of aggregation was 10.4% (inactive). Besides, the nuclei count in assay [2] came to 105%; in assay [3], 128%. In addition, the results for the fluorescence slope in assay [4] and in assay [6] were -0.534 (inactive) and 0.00566 (inactive), respectively. Also, in assay [5], the NADPH fluorescence slope is -4.4e-05 (inactive).
On to `COc1cccc(OC)c1C(=O)Nc1cccc(C(C)=O)c1`, for which the cell count in assay [1] worked out at 734. The inhibition is -11.6% (inactive) in assay [1], 15.5% (inactive) in assay [3], 12.1% (inactive) in assay [7] and 27.4% (inactive) in assay [8]. Moreover, in assay [2], the inhibition of aggregation is 19.3% (inactive). Also, the nuclei count in assay [2] came to 95.5%; in assay [3], 104%. For the same molecule, the fluorescence slope was -0.53 (inactive) in assay [4] and 0.00451 (inactive) in assay [6]. Further, in assay [5], the NADPH fluorescence slope is -1.1e-05 (inactive).
For `O=C1CC2CS(=O)(=O)CC2N1c1ccc(Oc2ccccc2)cc1` (centres undefined), the cell count in assay [1] was determined as 330. Further, the inhibition in assay [1] is 3.1% (inactive); in assay [3], -33.8% (inactive); in assay [7] it was 17.3% (inactive); in assay [8], 33% (inactive). Further, in assay [2], the inhibition of aggregation is 5.7% (inactive). For the same molecule, the nuclei count in assay [2] worked out at 88.5%; in assay [3], 106%. In addition, the results for the fluorescence slope in assay [4] and in assay [6] were -0.395 (inactive) and 0.00573 (inactive), respectively. Besides, the NADPH fluorescence slope in assay [5] was -8.8e-05 (inactive).
Take `Cc1ccc(NC2c3ncccc3C(=O)N2C2CCCCC2)cc1C` (centres undefined): the cell count in assay [1] worked out at 465. In addition, the inhibition in assay [1] is 0.7% (inactive); in assay [3], -28% (inactive); in assay [7] it was 1.86% (inactive); in assay [8], 7.53% (inactive). In assay [2], the inhibition of aggregation is -11.9% (inactive). The figures for the nuclei count in assay [2] and in assay [3] were 119% and 102%, respectively. Further, the fluorescence slope in assay [4] was -0.276 (inactive); in assay [6], 0.00562 (inactive). Further, the NADPH fluorescence slope in assay [5] was -8.5e-06 (inactive).
Turning to `COC(=O)c1ccccc1NC(=O)Nc1cccs1`, the cell count in assay [1] came to 567. Also, the inhibition in assay [1] was -11.5% (inactive); in assay [3] it was -29.5% (inactive); in assay [7], 10.3% (inactive); in assay [8], 11.6% (inactive). The inhibition of aggregation in assay [2] is -4.6% (inactive). The nuclei count in assay [2] amounted to 96.1%; in assay [3], 110%. The fluorescence slope in assay [4] is -0.425 (inactive); in assay [6], 0.00583 (inactive). Moreover, in assay [5], the NADPH fluorescence slope is -9.4e-05 (inactive).
For the molecule `CC1CCN(S(=O)(=O)c2ccc(NC(=O)CSc3nnnn3C)cc2)CC1`, in assay [1], the cell count is 289. Also, the inhibition in assay [1] is -5.4% (inactive); in assay [3], -1.6% (inactive); in assay [7] it was 10.9% (inactive); in assay [8], 20.7% (inactive). In assay [2], the inhibition of aggregation was -4.7% (inactive). Further, the nuclei count is 107% in assay [2] and 91.8% in assay [3]. The fluorescence slope was -0.411 (inactive) in assay [4] and 0.00682 (inactive) in assay [6]. Besides, the NADPH fluorescence slope in assay [5] is -3.1e-05 (inactive).
Turning to `CC1CCN(C(=S)c2ccccc2O)CC1`, in assay [1], the cell count is 713. Also, the inhibition is -2.9% (inactive) in assay [1], -144% (inactive) in assay [3], 24.9% (inactive) in assay [7] and 34.5% (inactive) in assay [8]. Besides, the inhibition of aggregation in assay [2] was 7.3% (inactive). Also, the nuclei count in assay [2] worked out at 98.7%; in assay [3], 121%. Besides, the fluorescence slope in assay [4] was -0.536 (inactive); in assay [6], 0.0045 (inactive). In addition, the NADPH fluorescence slope in assay [5] is -5.2e-05 (inactive).
Consider `NC(=O)SCC(=O)Nc1cccc(Cl)c1`, for which the cell count in assay [1] stood at 449. In addition, the inhibition in assay [1] was -0.5% (inactive); in assay [3], -267% (inactive); in assay [7] it was 18.6% (inactive); in assay [8], 15.3% (inactive). In addition, in assay [2], the inhibition of aggregation is -7.6% (inactive). For the same molecule, the nuclei count in assay [2] stood at 119%; in assay [3] it was 132%. In addition, the results for the fluorescence slope in assay [4] and in assay [6] were -0.576 (inactive) and 0.00648 (inactive), respectively. Moreover, the NADPH fluorescence slope in assay [5] was -1.5e-06 (inactive).
For `Cc1cc(NC(=O)CN2CCC(O)(c3cccc(F)c3)CC2)no1`, in assay [1], the cell count was found to be 584. Moreover, the inhibition in assay [1] was -53.1% (inactive); in assay [3], -107% (inactive); in assay [7], -0.229% (inactive); in assay [8], 20.2% (inactive). The inhibition of aggregation in assay [2] is 0.2% (inactive). Besides, the figures for the nuclei count in assay [2] and in assay [3] were 103% and 117%, respectively. In addition, the fluorescence slope in assay [4] is -0.283 (inactive); in assay [6] it was 0.00664 (inactive). The NADPH fluorescence slope in assay [5] was -1.6e-05 (inactive).
Take `CCC(Sc1nc2n[nH]c(C)c2c(=N)n1-c1cc(Cl)ccc1C)C(=O)N1CCOCC1` (centres undefined): the cell count in assay [1] was found to be 338. Also, the inhibition in assay [1] is -2.1% (inactive); in assay [3] it was -273% (inactive); in assay [7], -6.83% (inactive); in assay [8], 10% (inactive). Further, the inhibition of aggregation in assay [2] is 11.8% (inactive). The values for the nuclei count in assay [2] and in assay [3] were 97.6% and 108%, respectively. The values for the fluorescence slope in assay [4] and in assay [6] were -0.593 (inactive) and 0.00508 (inactive), respectively. Also, in assay [5], the NADPH fluorescence slope was -1.6e-05 (inactive).
Consider `NC(=O)c1c(NC(=O)CSc2nnc(-c3ccco3)n2-c2ccccc2)sc2c1CCC2`, for which the cell count in assay [1] worked out at 577. The inhibition in assay [1] was -15.4% (inactive); in assay [3], 50.4% (inactive); in assay [7] it was 30.1% (inactive); in assay [8] it was 32.9% (inactive). The inhibition of aggregation in assay [2] was -3.6% (inactive). Also, the nuclei count was determined as 115% in assay [2] and 132% in assay [3]. Further, the fluorescence slope was -0.525 (inactive) in assay [4] and 0.00489 (inactive) in assay [6]. For the same molecule, the NADPH fluorescence slope in assay [5] was 0.00013 (inactive).
Turning to `Cc1n[nH]c(C)c1S(=O)(=O)N1CCN(c2ccccn2)CC1`, the cell count in assay [1] was 407. The inhibition in assay [1] was -8.5% (inactive); in assay [3] it was -43.6% (inactive); in assay [7] it was -0.889% (inactive); in assay [8] it was 2.25% (inactive). The inhibition of aggregation in assay [2] is 12.4% (inactive). The nuclei count was determined as 76% in assay [2] and 108% in assay [3]. The fluorescence slope in assay [4] is -0.485 (inactive); in assay [6], 0.00681 (inactive). Besides, the NADPH fluorescence slope in assay [5] was 5e-05 (inactive).
Consider `O=C(Nc1cccnc1)Nc1ccc2c(c1)OCO2`, for which the cell count in assay [1] amounted to 420. The inhibition in assay [1] is 0.8% (inactive); in assay [3] it was 6% (inactive); in assay [7], -19.2% (inactive); in assay [8], -53.4% (inactive). In addition, the inhibition of aggregation in assay [2] was -14.9% (inactive). The nuclei count was 121% in assay [2] and 51.1% in assay [3]. In addition, the fluorescence slope in assay [4] was -0.418 (inactive); in assay [6] it was 0.00717 (inactive). Besides, in assay [5], the NADPH fluorescence slope is 6.4e-06 (inactive).
